Blank lines part the entries; values can stand above or below the molecule they belong to. The source made the active and inactive calls. The rule behind the calls is not given here.
Tests used:
Homo sapiens [1] = species: Homo sapiens; experiment: Inhibition of LTB4-induced chemotaxis in human polymorphonuclear leukocytes at 0.01 to 10 nM incubated for 90 mins by Diff-Quick staining based densitometric analysis; assay type: functional, cell-based
Summary of the method: (§1)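 Human peripheral blood PMNL from healthy NSAID-free donors were isolated by Percoll and hypotonic lysis. Migration toward 10 nM LTB4 in RPMI/0.1% BSA was run in a 48-well microchamber with 5 μm polycarbonate filters, 2×10^6 cells/mL. Test agents at 0.01–10 nM or EtOH were added to both compartments. After 90 min at 37°C, migrated cells were stained and read by densitometry. Sextuplicates, 3–4 donors, normalized to negative controls.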

[2] = Drug metabolism in human HepG2 cells assessed as 3Z,6R,7E,9E,11Z,13S,15Z)-6,13-Dihydroxyoctadeca-3,7,9,11,15-pentaenoic Acid formation at 13 uM up to 24 hrs by LC-MS/MS analysis; assay type: ADME, cell-based; details: hepg2, 24 h
Summary of the method: (§2)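 Medium was spiked with d4-LTB4 internal standard, SPE-extracted, and quantified by RP-HPLC coupled to triple quadrupole SRM. Amounts are given as nmol per mg cell protein (Bradford) or as % of NPD1 at T0.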

[3] = Drug level in human HepG2 cells treated with 13 uM Protectin-D1 assessed as compound formation incubated for 4 hrs by RP-HPLC/MS analysis; assay type: ADME, cell-based; details: hepg2, 4 h
Summary of the method: (§3)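 HepG2 cells were kept in serum-free medium and incubated for 4 h with 13 μM NPD1 (final) or ethanol vehicle. Media were extracted and run on RP-HPLC with a linear ion trap ESI-MS, using full scans at m/z 100-1000. Peaks present only in NPD1 incubates were located from single-ion chromatograms. MS/MS spectra were collected and compared with those of synthetic standards.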

[4] = Drug metabolism in human HepG2 cells assessed as parent compound remaining level at 13 uM after 24 hrs by LC-MS/MS analysis relative to control; assay type: ADME, cell-based; details: read-out: Stability; summary of the method: as §2
Mus musculus = experiment: Antiinflammatory activity in FVB mouse model of acute pulmonary inflammation assessed as reduction in number of infiltrating neutrophils in BAL fluid at 10 ng administered intratracheally with lipopolysaccharide measured at 24 hrs by FACS analysis; assay type: functional
Summary of the method: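 Female FVB mice, 7–8 weeks old, acclimated at least 5 days. Intratracheal challenge with 50 μL LPS (250 μg/mL in PBS) containing 10 ng test agent or vehicle (EtOH, 2% final). Controls received PBS with 2% EtOH. BAL collected 24 h later (three 0.6 ml PBS washes). Neutrophils counted by FACS as CD45+ F4/80− Ly6G^hi CD11b^hi, absolute numbers from counting tubes; mean ± SEM, n=3.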

[5] = Drug metabolism in human HepG2 cells assessed as omega-hydroxylated dinor-NPD1 formation at 13 uM incubated for 4 hrs by RP-HPLC/MS analysis; assay type: ADME, cell-based; details: hepg2, 4 h; summary of the method: as §3
[6] = Drug metabolism in human HepG2 cells at 0.52 uM measured at 30 mins by LC-MS/MS analysis; assay type: ADME, cell-based; details: read-out: Drug metabolism; summary of the method: as §2
[7] = Drug excretion in healthy human urine assessed as (5Z,8R,9E,11E,13Z,15S,17Z)-8,15-Dihydroxyicosa-5,9,11,13,17-pentaenoic Acid formation by LC-MS/MS analysis; assay type: ADME, tissue-based; details: in vivo
[8] = Drug metabolism in human HepG2 cells assessed as Tmax for 3Z,6R,7E,9E,11Z,13S,15Z)-6,13-Dihydroxyoctadeca-3,7,9,11,15-pentaenoic Acid formation at 2.6 uM by LC-MS/MS analysis; assay type: ADME, cell-based; details: hepg2, 2.6 µM; summary of the method: as §2
[9] = Drug metabolism in human HepG2 cells assessed as (5Z,8R,9E,11E,13Z,15S,17Z)-8,15-Dihydroxyicosa-5,9,11,13,17-pentaenoic Acid formation at 13 uM up to 8 hrs by LC-MS/MS analysis; assay type: ADME, cell-based; details: hepg2, 8 h; summary of the method: as §2
[10] = Drug metabolism in human HepG2 cells assessed as hexanor-NPD1 formation at 13 uM incubated for 4 hrs by RP-HPLC/MS analysis; assay type: ADME, cell-based; details: hepg2, 4 h; summary of the method: as §3
[11] = Drug excretion in healthy human urine by LC-MS/MS analysis; assay type: ADME, tissue-based; details: in vivo
[12] = Half life in human HepG2 cells at 2.6 uM by LC-MS/MS analysis; assay type: ADME, cell-based; summary of the method: as §2
[13] = Drug metabolism in human HepG2 cells assessed as (5Z,8R,9E,11E,13Z,15S,17Z)-8,15-Dihydroxyicosa-5,9,11,13,17-pentaenoic Acid formation at 13 uM incubated for 4 hrs by tandem mass spectrometric analysis; assay type: ADME, cell-based; details: hepg2, 4 h; summary of the method: as §3
[14] = Drug metabolism in human HepG2 cells assessed as 3Z,6R,7E,9E,11Z,13S,15Z)-6,13-Dihydroxyoctadeca-3,7,9,11,15-pentaenoic Acid formation at 13 uM incubated for 4 hrs by tandem mass spectrometric analysis; assay type: ADME, cell-based; details: hepg2, 4 h; summary of the method: as §3
[15] = Half life in human HepG2 cells at 0.52 uM by LC-MS/MS analysis; assay type: ADME, cell-based; summary of the method: as §2
[16] = Drug metabolism in human HepG2 cells assessed as 22-OH-NPD1 formation at 13 uM incubated for 4 hrs by tandem mass spectrometric analysis; assay type: ADME, cell-based; details: hepg2, 4 h; summary of the method: as §3
Homo sapiens [17] = species: Homo sapiens; experiment: Inhibition of LTB4-induced chemotaxis in human polymorphonuclear leukocytes incubated for 90 mins by Diff-Quick staining based densitometric analysis; assay type: functional, cell-based; summary of the method: as §1
[18] = Drug metabolism in human HepG2 cells assessed as (5Z,8R,9E,11E,13Z,15S,17Z)-8,15-Dihydroxyicosa-5,9,11,13,17-pentaenoic Acid formation at 13 uM after 24 hrs by LC-MS/MS analysis; assay type: ADME, cell-based; details: hepg2, 24 h; summary of the method: as §2
[19] = Drug excretion in healthy human urine assessed as 3Z,6R,7E,9E,11Z,13S,15Z)-6,13-Dihydroxyoctadeca-3,7,9,11,15-pentaenoic Acid formation by LC-MS/MS analysis; assay type: ADME, tissue-based; details: in vivo
[20] = Drug level in healthy human urine assessed as drug recovery at 50 ng measured up to 24 hrs at room temperature in presence of BHT by LC-MS/MS analysis; assay type: ADME, tissue-based; details: urine of healthy humans, read-out: Drug recovery
[21] = Drug metabolism in human HepG2 cells assessed as (5Z,8R,9E,11E,13Z,15S,17Z)-8,15-Dihydroxyicosa-5,9,11,13,17-pentaenoic Acid formation at 13 uM incubated for 4 hrs by RP-HPLC/MS analysis; assay type: ADME, cell-based; details: hepg2, 4 h; summary of the method: as §3
[22] = Drug metabolism in human HepG2 cells assessed as 22-OH-NPD1 formation at 13 uM incubated for 4 hrs by RP-HPLC/MS analysis; assay type: ADME, cell-based; details: hepg2, 4 h; summary of the method: as §3
[23] = Drug metabolism in human HepG2 cells treated with 13 uM Protectin-D1 assessed as compound formation incubated for 4 hrs by tandem mass spectrometric analysis; assay type: ADME, cell-based; details: hepg2, 4 h; summary of the method: as §3
[24] = Drug metabolism in human HepG2 cells assessed as 3Z,6R,7E,9E,11Z,13S,15Z)-6,13-Dihydroxyoctadeca-3,7,9,11,15-pentaenoic Acid formation at 13 uM after 24 hrs by LC-MS/MS analysis; assay type: ADME, cell-based; details: hepg2, 24 h; summary of the method: as §2
[25] = Half life in human HepG2 cells at 13 uM by LC-MS/MS analysis; assay type: ADME, cell-based; summary of the method: as §2
[26] = Drug metabolism in human HepG2 cells assessed as 3Z,6R,7E,9E,11Z,13S,15Z)-6,13-Dihydroxyoctadeca-3,7,9,11,15-pentaenoic Acid formation at 13 uM incubated for 4 hrs by RP-HPLC/MS analysis; assay type: ADME, cell-based; details: hepg2, 4 h; summary of the method: as §3
[27] = Drug metabolism in human HepG2 cells assessed as 3Z,6R,7E,9E,11Z,13S,15Z)-6,13-Dihydroxyoctadeca-3,7,9,11,15-pentaenoic Acid formation at 13 uM after 30 mins by LC-MS/MS analysis; assay type: ADME, cell-based; details: hepg2, 0.5 h; summary of the method: as §2
[28] = Drug metabolism in human HepG2 cells assessed as Tmax for 3Z,6R,7E,9E,11Z,13S,15Z)-6,13-Dihydroxyoctadeca-3,7,9,11,15-pentaenoic Acid formation at 0.52 uM by LC-MS/MS analysis; assay type: ADME, cell-based; details: hepg2, 0.52 µM; summary of the method: as §2
[29] = Drug metabolism in human HepG2 cells assessed as (5Z,8R,9E,11E,13Z,15S,17Z)-8,15-Dihydroxyicosa-5,9,11,13,17-pentaenoic Acid formation at 13 uM after 30 mins by LC-MS/MS analysis; assay type: ADME, cell-based; details: hepg2, 0.5 h; summary of the method: as §2
[30] = Stability in human HepG2 cells at 2.6 uM up to 4 hrs by LC-MS/MS analysis; assay type: ADME, cell-based; details: hepg2, 4 h
Summary of the method: (§4)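 HepG2 cells in serum-free medium were incubated with 2.6 or 0.52 μM final NPD1 or LTE4. Medium was collected at 30 min, 1 h and 4 h, spiked with d4-LTB4 and d5-LTE4, SPE-extracted and quantified by LC-MS/MS SRM. Results are expressed as % of the amount measured at T0.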

[31] = Stability in human HepG2 cells at 0.52 uM up to 4 hrs by LC-MS/MS analysis; assay type: ADME, cell-based; details: hepg2, 4 h; summary of the method: as §4

- Drug metabolism [2]: Metabolite_Detected
- Drug uptake [3]: Active
- remaining at 24 h, 13 µM [4]: < 0.1%
Structure (SMILES): CC/C=C\C[C@H](O)\C=C/C=C/C=C/[C@H](O)C/C=C\CCCC(=O)O
- inhibition (Homo sapiens [1]): inactive

- Drug uptake [3]: Active
Structure (SMILES): CC/C=C\C[C@H](O)\C=C/C=C/C=C/[C@H](O)C/C=C\CC(=O)O
- inhibition (Homo sapiens [1]): Active
- inhibition (INH) (Mus musculus): 20%

- Drug uptake [3]: Active
Structure (SMILES): O=C(O)CC/C=C\C/C=C\C[C@@H](O)/C=C/C=C/C=C\[C@@H](O)C/C=C\CCO

- Drug metabolism [5]: Metabolite_Detected
- metabolised at 0.5 h, 0.52 µM [6]: > 50%
- Drug excretion [7]: Metabolite_Notdetected
- Tmax [8]: 4 h
- Drug metabolism [9]: Metabolite_Detected
- Drug metabolism [10]: Metabolite_Detected
- Drug excretion [11]: Metabolite_Notdetected
- half-life at 2.6 µM [12]: 1 h
- Drug metabolism [13]: Metabolite_Detected
- Drug metabolism [14]: Metabolite_Detected
- half-life at 0.52 µM [15]: 0.5 h
- Drug metabolism [16]: Metabolite_Detected
- remaining at 24 h, 13 µM [4]: 0%
- Drug metabolism [18]: Metabolite_Notdetected
- Drug excretion [19]: Metabolite_Notdetected
- remaining at 24 h, 50 ng [20]: 106%
- Drug metabolism [21]: Metabolite_Detected
- Drug metabolism [22]: Metabolite_Detected
- Drug uptake [23]: Active
- Drug metabolism [24]: Metabolite_Detected
- half-life at 13 µM [25]: > 4 h
- Drug metabolism [26]: Metabolite_Detected
- Drug metabolism [27]: Metabolite_Detected
- Tmax [28]: 4 h
- Drug metabolism [29]: Metabolite_Detected
Structure (SMILES): CC/C=C\C[C@H](O)\C=C/C=C/C=C/[C@H](O)C/C=C\C/C=C\CCC(=O)O
- inhibition (Homo sapiens [17]): Dose-dependent effect

- Stability [30]: Stable
- Drug excretion [11]: Metabolite_Detected
- Stability [31]: Stable
Structure (SMILES): CCCCC/C=C\C\C=C/C=C/C=C/[C@@H](SC[C@H](N)C(=O)O)[C@@H](O)CCCC(=O)O [LEUKOTRIEN E4]

From ChEMBL document CHEMBL4414623, “Rapid Metabolization of Protectin D1 by β-Oxidation of Its Polar Head Chain” (J Med Chem, 2019)
